Experimental data from ChEMBL document CHEMBL1126783, “Design of potent, cyclic peptide bradykinin receptor antagonists from conformationally constrained linear peptides” (J Med Chem, 1993).
Where a SMILES comes first, the peptide text is derived from it. Bridges are numbered along the chain shown (N, C = ends). [ ]: non-standard residue; d: D form. Oic = O=C(O)[C@@H]1C[C@@H]2CCCC[C@@H]2N1; Hyp = O=C(O)[C@@H]1C[C@@H](O)CN1; dTic = O=C(O)[C@H]1Cc2ccccc2CN1

Columns and labels:
B2 bradykinin receptor [1] = target: T1, B2 bradykinin receptor (Cavia porcellus, UniProt O70526); assay: Binding affinity against [3H]bradykinin binding to bradykinin receptor B2 in guinea pig ileal membrane; format: cell membranes
T1 sequence (O70526 whole entry): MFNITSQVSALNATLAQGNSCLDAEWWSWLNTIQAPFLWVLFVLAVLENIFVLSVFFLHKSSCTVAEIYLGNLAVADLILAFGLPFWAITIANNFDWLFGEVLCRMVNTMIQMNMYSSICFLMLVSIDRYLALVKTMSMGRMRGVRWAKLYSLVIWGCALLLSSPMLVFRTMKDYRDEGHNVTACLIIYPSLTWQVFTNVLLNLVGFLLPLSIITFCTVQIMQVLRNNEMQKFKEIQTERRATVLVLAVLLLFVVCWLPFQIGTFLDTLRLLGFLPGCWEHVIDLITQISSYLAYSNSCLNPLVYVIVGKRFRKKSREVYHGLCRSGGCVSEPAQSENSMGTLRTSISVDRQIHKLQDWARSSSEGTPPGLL
Summary of the method: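 Competition binding against [³H]bradykinin on guinea pig ileal membrane preparations, with affinity given as Ki following a previously described method. The ileum expresses only B2 receptors.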

B2 bradykinin receptor [2] = target: T1, B2 bradykinin receptor; assay: Antagonism against bradykinin receptor B2 in guinea pig ileal tissue; format: functional; details: read-out: pA2 (converted)
Summary of the method: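 Functional antagonism recorded as pA2 in isolated guinea pig ileal tissue, a preparation that expresses only B2 receptors. The procedure follows conventional, previously reported methods.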

Row | Ki (B2 bradykinin receptor [1]) [nM] | Kb (B2 bradykinin receptor [2]) [nM] | Structure (SMILES)
1 | 0.08 | 1.51 | NC(N)=NCCC[C@@H](N)C(=O)N[C@@H](CCCN=C(N)N)C(=O)N1CCC[C@H]1C(=O)N1C[C@H](O)C[C@H]1C(=O)NCC(=O)N[C@@H](Cc1ccccc1)C(=O)N[C@@H](CO)C(=O)N1Cc2ccccc2C[C@@H]1C(=O)N1[C@H](C(=O)N[C@@H](CCCN=C(N)N)C(=O)O)C[C@@H]2CCCC[C@@H]21 (H-[dR]RP[Hyp]GFS[dTic][Oic]R-OH)
2 | 30.8 |  | CN(CC(=O)N[C@@H](Cc1ccccc1)C(=O)N[C@@H](CO)C(=O)N1Cc2ccccc2C[C@@H]1C(=O)N1C2CCCCC2C[C@H]1C(=O)N[C@@H](CCCN=C(N)N)C(=O)O)C(=O)[C@@H]1C[C@H](O)CN1C(=O)[C@@H]1CCCN1C(=O)[C@H](CCCN=C(N)N)NC(=O)[C@H](N)CCCN=C(N)N (some centres not stated)
3 |  | 501 | NC(N)=NCCC[C@@H](N)C(=O)N[C@@H](CCCN=C(N)N)C(=O)N[C@H]1CSSC[C@@H](C(=O)N2Cc3ccccc3C[C@@H]2C(=O)N2[C@H](C(=O)N[C@@H](CCCN=C(N)N)C(=O)O)C[C@@H]3CCCC[C@@H]32)NC(=O)[C@H](Cc2ccccc2)NC(=O)CNC(=O)[C@@H]2CCCN2C1=O (H-[dR]RCPGFC[dTic][Oic]R-OH; disulfide 3-7)
4 | 0.54 | 12.6 | C[C@@](Cc1ccccc1)(NC(=O)CNC(=O)[C@@H]1C[C@H](O)CN1C(=O)[C@@H]1CCCN1C(=O)[C@H](CCCN=C(N)N)NC(=O)[C@H](N)CCCN=C(N)N)C(=O)N[C@@H](CO)C(=O)N1Cc2ccccc2C[C@@H]1C(=O)N1C2CCCCC2C[C@H]1C(=O)N[C@@H](CCCN=C(N)N)C(=O)O (some centres not stated)
5 | 82.3 |  | CC(NC(=O)[C@@H]1C[C@H](O)CN1C(=O)[C@@H]1CCCN1C(=O)[C@H](CCCN=C(N)N)NC(=O)[C@H](N)CCCN=C(N)N)C(=O)N[C@@H](Cc1ccccc1)C(=O)N[C@@H](CO)C(=O)N1Cc2ccccc2C[C@@H]1C(=O)N1C2CCCCC2C[C@H]1C(=O)N[C@@H](CCCN=C(N)N)C(=O)O (some centres not stated)
6 | 1690 |  | CN(CC(=O)N(C)[C@@H](Cc1ccccc1)C(=O)N[C@@H](CO)C(=O)N1Cc2ccccc2C[C@@H]1C(=O)N1C2CCCCC2C[C@H]1C(=O)N[C@@H](CCCN=C(N)N)C(=O)O)C(=O)[C@@H]1C[C@H](O)CN1C(=O)[C@@H]1CCCN1C(=O)[C@H](CCCN=C(N)N)NC(=O)[C@H](N)CCCN=C(N)N (some centres not stated)
7 |  | 240 | N=C(N)NCCC[C@@H](N)C(=O)N[C@@H](CCCNC(=N)N)C(=O)N[C@H]1CSSC[C@@H](C(=O)N[C@@H](CO)C(=O)N2Cc3ccccc3C[C@@H]2C(=O)N2[C@H](C(=O)N[C@@H](CCCNC(=N)N)C(=O)O)C[C@@H]3CCCC[C@@H]32)NC(=O)CNC(=O)[C@@H]2CCCN2C1=O (H-[dR]RCPGCS[dTic][Oic]R-OH; disulfide 3-6)
8 | 26.5 | 2510 | CN(C(=O)CNC(=O)[C@@H]1C[C@H](O)CN1C(=O)[C@@H]1CCCN1C(=O)[C@H](CCCN=C(N)N)NC(=O)[C@H](N)CCCN=C(N)N)[C@@H](Cc1ccccc1)C(=O)N[C@@H](CO)C(=O)N1Cc2ccccc2C[C@@H]1C(=O)N1C2CCCCC2C[C@H]1C(=O)N[C@@H](CCCN=C(N)N)C(=O)O (some centres not stated)
9 | 3030 |  | CC(NC(=O)[C@@H]1C[C@H](O)CN1C(=O)[C@@H]1CCCN1C(=O)[C@H](CCCN=C(N)N)NC(=O)[C@H](N)CCCN=C(N)N)C(=O)N[C@@](C)(Cc1ccccc1)C(=O)N[C@@H](CO)C(=O)N1Cc2ccccc2C[C@@H]1C(=O)N1C2CCCCC2C[C@H]1C(=O)N[C@@H](CCCN=C(N)N)C(=O)O (some centres not stated)
